Experiments:
Human cytosolic LeuRS = Human cytosolic LeuRS (Homo sapiens, UniProt Q9P2J5); experiment: Aminoacylation inhibition; assay type: biochemical
In short: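 Human cytosolic or mitochondrial LeuRS, expressed in E. coli. Aminoacylation run at 30°C. At least six test-compound concentrations were tested, with enzyme amount set to form 10 pmol Leu-tRNALeu in 5 min. IC50 was taken from a fitted dose-response curve, as the mean of at least two independent experiments.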

A549 = experiment: Cell proliferation assay; assay type: cell-based; settings: Homo sapiens, A549, read-out: IC50, Human cell lines, A549
In short: (§1)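 Cells in DMEM/10% FBS, 37°C, 5% CO2. Seeded from 1 × 10^5 cells/mL and allowed to adhere overnight. Test compound added at 2.5–100 μg/mL (0.5% DMSO final), five wells per concentration. Incubated 0, 24, 48 or 72 h, then 4 h with MTS/PMS (20:1), and A492 read. DMSO and medium-only controls. IC50 by nonlinear regression against log concentration.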

HEK 293 = experiment: Cell proliferation assay; assay type: cell-based; settings: Homo sapiens, HEK293, read-out: IC50, Human cell lines, HEK 293
In short: as §1

E. coli LeuRS (EcLeuRS) = E. coli LeuRS (EcLeuRS) (Escherichia coli, UniProt P07813); experiment: Aminoacylation inhibition; assay type: biochemical
Chain of E. coli LeuRS (EcLeuRS) (P07813 whole entry): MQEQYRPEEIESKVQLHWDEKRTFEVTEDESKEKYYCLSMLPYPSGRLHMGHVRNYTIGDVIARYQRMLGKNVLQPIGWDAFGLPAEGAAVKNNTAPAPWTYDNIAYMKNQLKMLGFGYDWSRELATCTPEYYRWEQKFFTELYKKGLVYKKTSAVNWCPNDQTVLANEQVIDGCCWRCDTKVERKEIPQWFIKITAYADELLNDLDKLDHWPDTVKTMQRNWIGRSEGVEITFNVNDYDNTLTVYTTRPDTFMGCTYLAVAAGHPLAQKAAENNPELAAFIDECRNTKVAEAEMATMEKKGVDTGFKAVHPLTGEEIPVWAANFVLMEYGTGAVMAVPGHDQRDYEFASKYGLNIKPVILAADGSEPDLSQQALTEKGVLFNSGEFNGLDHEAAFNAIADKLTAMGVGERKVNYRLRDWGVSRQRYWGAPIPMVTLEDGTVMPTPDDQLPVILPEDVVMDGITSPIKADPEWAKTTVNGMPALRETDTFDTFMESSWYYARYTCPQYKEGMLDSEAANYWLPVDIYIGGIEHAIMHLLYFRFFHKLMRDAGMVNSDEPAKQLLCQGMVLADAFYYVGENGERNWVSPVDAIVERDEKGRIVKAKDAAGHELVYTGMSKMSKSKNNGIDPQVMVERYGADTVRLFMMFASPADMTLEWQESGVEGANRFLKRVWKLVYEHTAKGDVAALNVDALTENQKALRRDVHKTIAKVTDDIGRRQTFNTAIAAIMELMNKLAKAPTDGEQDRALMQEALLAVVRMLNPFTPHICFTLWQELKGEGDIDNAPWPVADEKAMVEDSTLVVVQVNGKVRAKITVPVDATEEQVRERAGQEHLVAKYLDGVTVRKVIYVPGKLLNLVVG
In short: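 Aminoacylation at 37°C with [3H]leucine, started with 4 mM ATP, in Tris-HCl pH 7.5 buffer. Each LeuRS was used at equal activity, i.e. forming 10 pmol Leu-tRNALeu in 5 min. At least six test-compound concentrations were tested. IC50 was taken from a fitted dose-response curve, as the mean of at least two independent experiments.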

SpLeuRS Y332D = biological target: T1, SpLeuRS Y332D (Streptococcus pneumoniae serotype 4, UniProt Q97SS0, Y332D); experiment: Aminoacylation by SpLeuRS Y332D mutant; assay type: biochemical; settings: 50 μM ZCL039
T1 sequence (Q97SS0 1-833 Y332D): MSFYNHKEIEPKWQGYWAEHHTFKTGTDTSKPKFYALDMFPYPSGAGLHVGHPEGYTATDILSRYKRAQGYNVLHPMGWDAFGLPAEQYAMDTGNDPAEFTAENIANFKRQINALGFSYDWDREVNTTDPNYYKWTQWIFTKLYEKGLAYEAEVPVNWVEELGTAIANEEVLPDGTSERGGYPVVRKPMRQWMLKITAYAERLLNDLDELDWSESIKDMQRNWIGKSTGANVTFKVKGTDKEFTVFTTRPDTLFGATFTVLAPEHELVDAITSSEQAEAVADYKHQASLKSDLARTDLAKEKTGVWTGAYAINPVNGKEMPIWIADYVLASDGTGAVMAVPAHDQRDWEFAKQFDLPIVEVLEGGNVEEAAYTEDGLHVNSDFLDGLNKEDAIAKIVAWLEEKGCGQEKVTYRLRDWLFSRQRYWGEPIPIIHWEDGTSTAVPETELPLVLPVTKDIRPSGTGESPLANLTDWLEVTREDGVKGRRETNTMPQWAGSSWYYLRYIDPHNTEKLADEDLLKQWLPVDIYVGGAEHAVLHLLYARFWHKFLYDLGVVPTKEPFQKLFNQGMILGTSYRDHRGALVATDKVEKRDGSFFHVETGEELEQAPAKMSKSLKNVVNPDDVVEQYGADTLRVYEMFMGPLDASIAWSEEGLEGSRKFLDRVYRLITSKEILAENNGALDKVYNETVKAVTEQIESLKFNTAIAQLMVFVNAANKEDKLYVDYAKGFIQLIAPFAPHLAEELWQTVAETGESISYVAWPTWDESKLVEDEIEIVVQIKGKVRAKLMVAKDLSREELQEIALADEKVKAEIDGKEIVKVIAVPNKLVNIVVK
In short: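 Aminoacylation at 37°C, started with 4 mM ATP. Point mutants were made by site-directed mutagenesis. The MmLinker chimera has CP1 Lys226–Thr411 replaced by a nonapeptide. Means of three independent experiments.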

Chain of Human cytosolic LeuRS (Q9P2J5 whole entry): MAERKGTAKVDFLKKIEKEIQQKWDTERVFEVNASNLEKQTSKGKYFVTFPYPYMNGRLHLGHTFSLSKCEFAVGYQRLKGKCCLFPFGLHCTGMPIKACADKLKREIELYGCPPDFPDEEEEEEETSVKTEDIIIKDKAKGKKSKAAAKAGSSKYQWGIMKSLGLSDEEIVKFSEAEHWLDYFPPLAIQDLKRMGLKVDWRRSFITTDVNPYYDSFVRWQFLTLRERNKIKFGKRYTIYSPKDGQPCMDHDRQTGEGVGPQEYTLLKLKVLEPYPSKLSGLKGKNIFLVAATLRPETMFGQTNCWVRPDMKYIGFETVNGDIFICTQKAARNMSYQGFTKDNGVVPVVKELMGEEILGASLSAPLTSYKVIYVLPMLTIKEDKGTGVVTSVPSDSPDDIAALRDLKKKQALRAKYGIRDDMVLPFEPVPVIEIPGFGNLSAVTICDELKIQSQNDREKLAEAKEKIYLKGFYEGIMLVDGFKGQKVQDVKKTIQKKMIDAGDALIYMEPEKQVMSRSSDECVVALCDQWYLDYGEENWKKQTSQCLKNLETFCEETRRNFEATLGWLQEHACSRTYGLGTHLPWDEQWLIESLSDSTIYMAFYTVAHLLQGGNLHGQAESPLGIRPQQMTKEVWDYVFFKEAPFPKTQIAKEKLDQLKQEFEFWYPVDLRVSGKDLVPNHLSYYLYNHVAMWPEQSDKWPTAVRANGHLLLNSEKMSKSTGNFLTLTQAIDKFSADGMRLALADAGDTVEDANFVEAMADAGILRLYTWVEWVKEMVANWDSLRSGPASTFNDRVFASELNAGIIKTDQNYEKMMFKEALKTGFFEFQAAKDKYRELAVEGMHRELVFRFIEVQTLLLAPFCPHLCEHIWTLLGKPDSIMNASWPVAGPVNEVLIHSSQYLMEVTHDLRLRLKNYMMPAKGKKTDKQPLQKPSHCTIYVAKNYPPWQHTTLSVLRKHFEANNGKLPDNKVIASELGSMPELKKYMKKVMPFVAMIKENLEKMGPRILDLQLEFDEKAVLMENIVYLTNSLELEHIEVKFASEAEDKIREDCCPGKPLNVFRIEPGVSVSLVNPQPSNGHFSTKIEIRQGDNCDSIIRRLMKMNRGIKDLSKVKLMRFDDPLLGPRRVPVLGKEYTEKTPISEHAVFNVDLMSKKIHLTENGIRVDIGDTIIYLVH

Structure (SMILES): OB1OCc2ccc(C(O)c3ccccc3)cc21 (centres unmarked) [ZCL039, [6-(1-phenyl-1-hydroxylmethyl)]-1,3-dihydro-1-hydroxy-2,1-benzoxaborole]
- IC50 (Human cytosolic LeuRS): > 250 µM
- Fold more sensitivity of SpLeuRS than human cytosolic LeuRS (Human cytosolic LeuRS; aminoacylation): over 150 fold
- Fold less sensitive than SpLeuRS (Human cytosolic LeuRS; human cytosolic and mitochondrial LeuRSs vs SpLeuRS): approximately 150 fold
- IC50 (A549): > 200 µM
- IC50 (HEK 293): > 200 µM
- IC50 (E. coli LeuRS (EcLeuRS)): 8.25 ± 1.2 µM
- IC50 towards SpLeuRS relative to EcLeuRS (E. coli LeuRS (EcLeuRS); printed as higher): 5 fold
- Effect on synthetic activity of Y332D mutant (SpLeuRS Y332D): did not affect

Reference: paper PMC3747510 (Scientific Reports, 2013)
